This is an account of results in ChEMBL document CHEMBL2176990, “Synthesis and biological evaluation of 5-benzylidenepyrimidine-2,4,6(1H,3H,5H)-trione derivatives for the treatment of obesity-related nonalcoholic fatty liver disease” (J Med Chem, 2012).

For series [1], the system named is 3T3-L1. As to the kind of experiment: Down-regulation of […] expression in mouse 3T3L1 cells at 10 uM after 24 hrs by ELISA. The series is classed as functional. In short, it runs like this: (§1)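 3T3-L1 preadipocytes grown to 2 days post-confluence. Differentiated with 0.5 mM IBMX, 0.25 μM dexamethasone and 1 μg/mL insulin for 2 days, then insulin alone for 2 days, then 10% FBS DMEM. On day 12, treated 24 h; secreted adiponectin and leptin measured by ELISA. Three independent experiments.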

Series [2] relates to 3T3-L1. The series is described as follows: Up-regulation of adiponectin expression in mouse 3T3L1 cells at 10 uM after 24 hrs by ELISA. The series is classed as functional. In short, it runs like this: as §1
Series [3] deals with HepG2. As to the kind of experiment: Reduction of glucose consumption in insulin-resistant human HepG2 cells at 10 uM after 24 hrs by glucose oxidase method in presence of 22.2 mM of glucose. The series is classed as functional, cell-based. The gist of the method:
(§2)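 HepG2 cells in DMEM (22.2 mM glucose) with 10% FBS, exposed to 0.1 μM insulin from plating for 2 days. At confluence, given fresh 22.2 mM glucose DMEM with test agents for 24 h. Medium glucose measured by glucose oxidase. Consumption = blank minus remaining glucose, normalized to MTT. Three independent experiments.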

The subject of series [4] is HepG2. As to the kind of experiment: Reduction of glucose consumption in insulin-resistant human HepG2 cells at 10 uM after 24 hrs by glucose oxidase method in presence of 0.1 uM of insulin. The series is classed as functional, cell-based. The gist of the method: as §2
Series [5] concerns HepG2. As to the kind of experiment: Reduction of glucose consumption in insulin-resistant human HepG2 cells at 10 uM after 24 hrs by glucose oxidase method. The series is classed as functional, cell-based. In short, it runs like this: as §2
Another series concerns Rattus norvegicus. The series is described as follows: Toxicity in Wistar rat high fat diet-induced NAFLD model assessed as effect on food intake at 150 mg/kg, po qd for 4 weeks. The series is classed as organism-based. Set-up: dose 150 mg/kg, route oral. The settings on record: in vivo, 672 h. The gist of the method: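 Male Wistar rats (160−180 g) fed high-fat diet (50.55% calories from fat), n = 10 per group. Dosed orally at 150 mg/kg/day for 4 weeks. Body, liver and fat weights and food intake recorded. Serum lipids, AST, ALT and glucose measured on a biochemistry analyzer. Fasting insulin measured by kit; adiponectin and leptin by ELISA. Mean ± SD; percent change vs HFD group.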

The source made the active and inactive calls. The calls are words filed in the database; no cut-off is given here.

Take `O=C1NC(=O)C(=Cc2ccc(OC3CCN(c4ncccc4C(F)(F)F)CC3)cc2)C(=O)N1`: the result in the series on 3T3-L1 [1] was inactive. Moreover, the outcome in the series on 3T3-L1 [2], in the series on HepG2 [3] and in the series on HepG2 [4] was Active.
In the case of `O=C1NC(=O)C(=Cc2ccc(OC3CCN(C(=O)c4cccc(Cl)n4)CC3)cc2)C(=O)N1`, the result in the series on HepG2 [5] and with HepG2 [4] was inactive.
Turning to `COc1cc(OC2CCN(c3ncccc3C#N)CC2)cc(OC)c1C=C1C(=O)NC(=S)NC1=O`, the outcome in the series with HepG2 [5] and in the series with HepG2 [4] was inactive.
Regarding `O=C1NC(=O)C(=Cc2ccc(OC3CCN(C(=O)c4ccccn4)CC3)cc2)C(=O)N1`, the outcome in the series on HepG2 [5] and in the series on HepG2 [4] was inactive.
For the compound `COC(=O)c1sccc1S(=O)(=O)N1CCC(Oc2ccc(C=C3C(=O)NC(=O)NC3=O)cc2F)CC1`, the outcome with HepG2 [5] and with HepG2 [4] was inactive.
Consider `O=C1NC(=O)C(=Cc2ccc(OC3CCN(C(=O)c4ccncc4)CC3)cc2)C(=O)N1`, for which the outcome with 3T3-L1 [1] was inactive. In addition, the result in the series with 3T3-L1 [2], with HepG2 [3] and in the series on HepG2 [4] was Active.
As for `O=C1NC(=O)C(=Cc2ccc(OC3CCN(C(=O)c4cccc(C(F)(F)F)c4)CC3)cc2)C(=O)N1`, the outcome in the series on 3T3-L1 [1] was inactive. The result in the series with 3T3-L1 [2], in the series on HepG2 [3] and with HepG2 [4] was Active.
As for `N#Cc1cccnc1N1CCC(Oc2ccc(C=C3C(=O)NC(=O)NC3=O)cc2)CC1`, the outcome in the series with HepG2 [5] and in the series with HepG2 [4] was inactive.
As to `O=C1NC(=O)C(=Cc2ccc(OC3CCN(C(=O)c4ccc(OC(F)F)cc4)CC3)cc2)C(=O)N1`, the result with HepG2 [5] and in the series on HepG2 [4] was inactive.
In the case of `O=C1NC(=O)C(=Cc2ccc(OC3CCN(C(=O)c4ccc(OC(F)F)cc4)CC3)c(F)c2)C(=O)N1`, the result in the series with HepG2 [3] and in the series with HepG2 [4] was Active.
As to `O=C1NC(=O)C(=Cc2ccc(OC3CCN(C(=O)c4cccnc4)CC3)cc2)C(=O)N1`, the result in the series on HepG2 [5] and in the series with HepG2 [4] was inactive.
`O=C1NC(=O)C(=Cc2ccc(CNC3CCN(c4ccc([N+](=O)[O-])cn4)CC3)cc2)C(=O)N1`: the outcome in the series with HepG2 [5] and in the series on HepG2 [4] was inactive.
As to `CN(C)C(=N)N=C(N)N` [METFORMIN], in the series with Rattus norvegicus, the Activity entry is given as “Non-toxic”.
Turning to `CS(=O)(=O)N(Cc1ccc(C=C2C(=O)NC(=O)NC2=O)cc1)C1CCN(C(=O)c2cccc(OC(F)(F)C(F)F)c2)CC1`, the outcome in the series with HepG2 [5] and in the series on HepG2 [4] was inactive.
As for `N#Cc1cccnc1N1CCC(NC(=O)c2ccc(C=C3C(=O)NC(=O)NC3=O)cc2)CC1`, the outcome in the series with HepG2 [5] and in the series on HepG2 [4] was inactive.
As to `O=C1NC(=O)C(=Cc2ccc(C(=O)NC3CCN(c4cc([N+](=O)[O-])ccn4)CC3)cc2)C(=O)N1`, the result in the series on HepG2 [5] and in the series with HepG2 [4] was inactive.
`O=C1NC(=O)C(=Cc2ccc(OC3CCN(C(=O)c4ccc(Cl)cn4)CC3)cc2)C(=O)N1`: the result in the series with HepG2 [5] and in the series with HepG2 [4] was inactive.
For `O=C1NC(=O)C(=Cc2ccc(OC3CCN(c4ccc([N+](=O)[O-])cn4)CC3)cc2)C(=O)N1`, the outcome in the series on HepG2 [5] and in the series with HepG2 [4] was inactive.
Consider `CS(=O)(=O)N(Cc1ccc(C=C2C(=O)NC(=O)NC2=O)cc1)C1CCN(c2ccc([N+](=O)[O-])cn2)CC1`, for which the result in the series on HepG2 [5] and in the series on HepG2 [4] was inactive.
In the case of `O=C1NC(=O)C(=Cc2ccc(OC3CCN(C(=O)c4cccc5c4OC(F)(F)O5)CC3)c(F)c2)C(=O)N1`, the outcome in the series with HepG2 [5] and with HepG2 [4] was inactive.
`O=C1NC(=O)C(=Cc2ccc(OC3CCN(c4ccc(C(F)(F)F)cn4)CC3)cc2)C(=O)N1`: the outcome with HepG2 [5] and in the series on HepG2 [4] was inactive.
With `O=C1NC(=O)C(=Cc2ccc(C(=O)NC3CCN(c4ccc([N+](=O)[O-])cn4)CC3)cc2)C(=O)N1`, the result in the series with HepG2 [3] and in the series with HepG2 [4] was Active.
As for `O=C1NC(=O)C(=Cc2ccc(C(=O)N3CCC(Nc4ccc([N+](=O)[O-])cn4)CC3)cc2)C(=O)N1`, the result in the series with HepG2 [5] and in the series on HepG2 [4] was inactive.
Turning to `O=C1NC(=O)C(=Cc2ccc(C(=O)N3CCC(Nc4cc([N+](=O)[O-])ccn4)CC3)cc2)C(=O)N1`, the result in the series on HepG2 [5] and in the series on HepG2 [4] was inactive.
In the case of `O=C1NC(=O)C(=Cc2ccc(OC3CCN(c4ncccc4C(F)(F)F)CC3)c(F)c2)C(=O)N1`, the outcome in the series with HepG2 [5] and with HepG2 [4] was inactive.
For `CN(CCOc1ccc(CC2SC(=O)NC2=O)cc1)c1ccccn1` (centres undefined) [ROSIGLITAZONE], the Activity stood at 118.8 pg/mL in the series with 3T3-L1 [1] and 236 pg/mL in the series on 3T3-L1 [2]. Moreover, the result in the series on HepG2 [3] and in the series on HepG2 [4] was Active.
